Data from ChEMBL document CHEMBL1121938, “Hypocholesterolemic and antiaggregatory properties of 2-hydroxytetronic acid redox analogues an their relationship to clofibric acid” (1982).

Tests used:
Rattus norvegicus [1] = assay: Effect of compound was measured on serum alpha-lipoprotein in male Dawley rats at the dose of 0.4 mmol/kg (day+10).; type: functional, organism-based
Summary of the method: (§1)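 Male Sprague-Dawley rats (180-210 g) fed a high-cholesterol diet for 1 week before and throughout dosing. Groups of n = 6 were dosed orally twice daily for 14 days in 0.25% methylcellulose, with vehicle controls. Rats were fasted 16-18 h before orbital bleeds on days -1, +4, +7 and +10, and by aortic exsanguination on day +14. Serum α-lipoprotein cholesterol was measured by polyanionic precipitation, in mg/dL ± SD.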

Rattus norvegicus [2] = assay: Effect of compound was measured on serum alpha-lipoprotein in male Dawley rats at the dose of 0.4 mmol/kg (day+4).; type: functional, organism-based; summary of the method: as §1
Rattus norvegicus [3] = assay: Effect of compound was measured on serum alpha-lipoprotein in male Dawley rats at the dose of 0.4 mmol/kg (day+7).; type: functional, organism-based; summary of the method: as §1
Rattus norvegicus [4] = assay: Effect of compound was measured on serum alpha-lipoprotein in male Dawley rats at the dose of 0.4 mmol/kg (day-1).; type: functional, organism-based; summary of the method: as §1
Rattus norvegicus [5] = assay: Effect of compound was measured on serum alpha-lipoprotein in male Dawley rats at the dose of 0.4 mmol/kg (day14).; type: functional, organism-based; summary of the method: as §1
Rattus norvegicus [6] = assay: Effect of compound was measured on serum total cholesterol in male Dawley rats at the dose of 0.4 mmol/kg (day+10).; type: functional, organism-based
Summary of the method: (§2)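 Serum total cholesterol was measured enzymatically on a bichromatic analyzer. Serum was separated after clotting on ice (2000g, 10 min), held at 4 °C and assayed within 48 h. Rats were male Sprague-Dawley on a high-cholesterol diet, n = 6, dosed orally twice daily for 14 days in 0.25% methylcellulose (1.0 mL/100 g). They were fasted 16-18 h before each bleed. Results are in mg/dL ± SD.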

Rattus norvegicus [7] = assay: Effect of compound was measured on serum total cholesterol in male Dawley rats at the dose of 0.4 mmol/kg (day+14).; type: functional, organism-based; summary of the method: as §2
Rattus norvegicus [8] = assay: Effect of compound was measured on serum total cholesterol in male Dawley rats at the dose of 0.4 mmol/kg (day+4).; type: functional, organism-based; summary of the method: as §2
Rattus norvegicus [9] = assay: Effect of compound was measured on serum total cholesterol in male Dawley rats at the dose of 0.4 mmol/kg (day+7).; type: functional, organism-based; summary of the method: as §2
Rattus norvegicus [10] = assay: Effect of compound was measured on serum total cholesterol in male Dawley rats at the dose of 0.4 mmol/kg (day-1).; type: functional, organism-based; summary of the method: as §2
Rattus norvegicus [11] = assay: Effect of compound was measured on serum total triglycerides in male Dawley rats at the dose of 0.4 mmol/kg (day+10).; type: functional, organism-based
Summary of the method: (§3)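 Serum triglycerides were measured with an enzymatic triglyceride reagent on a bichromatic analyzer. Rats were male Sprague-Dawley (180-210 g) fed a high-cholesterol diet, n = 6 per group, dosed orally twice daily for 14 days in 0.25% methylcellulose or vehicle. They were fasted 16-18 h before blood collection on days -1, +4, +7, +10 (orbital plexus, light ether) and +14 (aorta). Analysis was repeated-measures ANOVA with Duncan's test.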

Rattus norvegicus [12] = assay: Effect of compound was measured on serum total triglycerides in male Dawley rats at the dose of 0.4 mmol/kg (day+14).; type: functional, organism-based; summary of the method: as §3
Rattus norvegicus [13] = assay: Effect of compound was measured on serum total triglycerides in male Dawley rats at the dose of 0.4 mmol/kg (day+7).; type: functional, organism-based; summary of the method: as §3
Rattus norvegicus [14] = assay: Effect of compound was measured on serum total triglycerides in male Dawley rats at the dose of 0.4 mmol/kg (day-1).; type: functional, organism-based; summary of the method: as §3
Rattus norvegicus [15] = assay: Effect of compound on liver CH levels in male Dawley rats at the dose of 0.4 mmol/kg; type: functional; set-up: unit: g/100 g wet liver
Summary of the method: (§4)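 Male Sprague-Dawley rats (180-210 g) were kept on a high-cholesterol diet for 1 week before and throughout treatment. Groups of n = 6 received drug in 0.25% methylcellulose orally twice daily for 14 days, or vehicle. After a 16-18 h fast, livers were excised at day +14 and homogenized in 0.1 M Tris-HCl pH 7.2 with 1.15% KCl. Lipids were extracted from 25% w/v homogenate and reported as g/100 g wet liver ± SD; groups compared by ANOVA and Duncan's test.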

Rattus norvegicus [16] = assay: Effect of compound on liver TG levels in male Dawley rats at the dose of 0.4 mmol/kg; type: functional; set-up: unit: g/100 g wet liver; summary of the method: as §4
[17] = Effect of compound was measured on serum heparin-MnCl2 precipated ipoprotein Dawley rats at 0.4 mmol/kg dose(day+10).; type: functional
Summary of the method: (§5)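 Cholesterol-fed male Sprague-Dawley rats, n = 6 per group, given compound or 0.25% methylcellulose orally twice daily for 14 days, and fasted 16-18 h before each bleed (days -1, +4, +7, +10, +14). Heparin-MnCl2 precipitable lipoprotein cholesterol was taken as serum total cholesterol minus α-lipoprotein cholesterol. It is reported as a ratio to α-LP cholesterol ± SD. Analysis was ANOVA with repeated measures and Duncan's test.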

[18] = Effect of compound was measured on serum heparin-MnCl2 precipated ipoprotein Dawley rats at 0.4 mmol/kg dose(day+4).; type: functional; summary of the method: as §5
[19] = Effect of compound was measured on serum heparin-MnCl2 precipated ipoprotein Dawley rats at 0.4 mmol/kg dose(day+7).; type: functional; summary of the method: as §5
[20] = Effect of compound was measured on serum heparin-MnCl2 precipated ipoprotein Dawley rats at 0.4 mmol/kg dose(day-1).; type: functional; summary of the method: as §5
Rattus norvegicus [21] = assay: Effect of compound was measured on serum total triglycerides in male Dawley rats at the dose of 0.4 mmol/kg (day+4).; type: functional, organism-based; summary of the method: as §3
[22] = Effect of compound on liver to body weight ratio in male Dawley rats at the dose of 0.4 mmol/kg; type: functional
Summary of the method: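 Male Sprague-Dawley rats (180-210 g) were kept on a cholesterol-rich diet and dosed orally twice daily for 14 days in 0.25% methylcellulose; vehicle controls received the same; n = 6 per group. After a 16-18 h fast, rats were exsanguinated at day +14. Livers were removed, rinsed in ice-cold buffer, blotted and weighed, and related to body weight. Data were analysed by repeated-measures ANOVA with Duncan's multiple range test.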

[23] = Effect of compound was measured on serum heparin-MnCl2 precipated ipoprotein Dawley rats at 0.4 mmol/kg dose(day+14).; type: functional; summary of the method: as §5

In the case of `CCOC(=O)C(C)(C)Oc1ccc(Cl)cc1` [CLOFIBRATE], the alpha-lipoprotein cholesterol (Rattus norvegicus [1]) is reported as 51.7 mg/dL, the alpha-lipoprotein cholesterol (Rattus norvegicus [2]) is reported as 38.5 mg/dL and the alpha-lipoprotein cholesterol (Rattus norvegicus [3]) is reported as 52.7 mg/dL. The alpha-lipoprotein cholesterol (Rattus norvegicus [4]) was 44.4 mg/dL, the alpha-lipoprotein cholesterol (Rattus norvegicus [5]) was 55 mg/dL and the serum total cholesterol (Rattus norvegicus [6]) was 316 mg/dL. It also gave a serum total cholesterol (Rattus norvegicus [7]) of 302 mg/dL, a serum total cholesterol (Rattus norvegicus [8]) of 127 mg/dL and a serum total cholesterol (Rattus norvegicus [9]) of 209 mg/dL. The serum total cholesterol (Rattus norvegicus [10]) was 202 mg/dL, the Serum total triglycerides (Rattus norvegicus [11]) was 196 mg/dL and the Serum total triglycerides (Rattus norvegicus [12]) was 155 mg/dL. For the same compound, the Serum total triglycerides (Rattus norvegicus [13]) was 169 mg/dL, the Serum total triglycerides (Rattus norvegicus [14]) was 266 mg/dL and the “Liver CH levels” value (Rattus norvegicus [15]) was 3.58. For the same compound, the “Liver TG” value (Rattus norvegicus [16]) was 1.84, the Ratio [17] was 4.89 and the Ratio [18] was 2.54. For the same compound, the Ratio [19] was 3.12, the Ratio [20] was 3.81 and the Serum total triglycerides (Rattus norvegicus [21]) was 141 mg/dL. It also gave a Ratio [22] of 6.2 and a Ratio [23] of 4.76.
